Measured values taken from ChEMBL document CHEMBL1149648, “Norcantharimides, synthesis and anticancer activity: Synthesis of new norcantharidin analogues and their anticancer evaluation” (2007).

How the values were obtained:
Type in all cases: functional
A-431 = experiment: Cytotoxicity against human A431 cells at 100 uM after 72 hrs by MTT assay; settings: A-431, 72 h
Method in brief: (§1)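 Log-phase cells in DMEM with 10% FBS (37 °C, 5% CO2) were plated in duplicate at 2500–4000 cells/well. Agent was added 24 h later at a fixed final concentration of 100 µM and left for 72 h continuous exposure. Read-out was MTT absorbance at 540 nm, expressed as percent growth inhibition, where 100% means total growth inhibition.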

[1] = Cytotoxicity against human BE2C cells at 100 uM after 72 hrs by MTT assay; settings: BE(2)-C; method in brief: as §1
HT-29 = experiment: Cytotoxicity against human HT29 cells at 100 uM after 72 hrs by MTT assay; settings: HT-29, 72 h; method in brief: as §1
[2] = Cytotoxicity against human SJG2 cells at 100 uM after 72 hrs by MTT assay; settings: SJ-G2, 72 h; method in brief: as §1
MCF7 = experiment: Cytotoxicity against human MCF7 cells at 100 uM after 72 hrs by MTT assay; settings: MCF7, 72 h; method in brief: as §1
DU-145 = experiment: Cytotoxicity against human DU145 cells at 100 uM after 72 hrs by MTT assay; settings: DU-145, 72 h; method in brief: as §1
A2780 = experiment: Cytotoxicity against human A2780 cells at 100 uM after 72 hrs by MTT assay; settings: A2780, 72 h; method in brief: as §1
NCI-H460 = experiment: Cytotoxicity against human H460 cells at 100 uM after 72 hrs by MTT assay; settings: NCI-H460, 72 h; method in brief: as §1
SW480 = experiment: Cytotoxicity against human SW480 cells at 100 uM after 72 hrs by MTT assay; settings: SW480, 72 h; method in brief: as §1

O=C1[C@@H]2[C@H](C(=O)N1CCO)[C@@H]1CC[C@H]2O1
inhibition at 100 µM (A-431): < 10% | inhibition at 100 µM [1]: < 10% | inhibition at 100 µM (HT-29): 31% | inhibition at 100 µM [2]: < 10% | inhibition at 100 µM (MCF7): 45% | inhibition at 100 µM (DU-145): < 10% | inhibition at 100 µM (A2780): 15% | inhibition at 100 µM (NCI-H460): 16% | inhibition at 100 µM (SW480): 18%

COc1ccc(CN2C(=O)[C@@H]3[C@H](C2=O)[C@@H]2CC[C@H]3O2)cc1
inhibition at 100 µM (A-431): 14% | inhibition at 100 µM [1]: 29% | inhibition at 100 µM (HT-29): 45% | inhibition at 100 µM [2]: 11% | inhibition at 100 µM (MCF7): 64% | inhibition at 100 µM (DU-145): < 10% | inhibition at 100 µM (A2780): 20% | inhibition at 100 µM (NCI-H460): 23% | inhibition at 100 µM (SW480): 24%

O=C1[C@@H]2[C@H](C(=O)N1CCCCCCCCCCCCN1C(=O)[C@@H]3[C@H](C1=O)[C@@H]1CC[C@H]3O1)[C@@H]1CC[C@H]2O1
GI50 (A-431): 18 µM | GI50 [1]: 17 µM | GI50 (HT-29): 8.3 µM | GI50 [2]: 43 µM | GI50 (MCF7): 18 µM | GI50 (DU-145): 60 µM | GI50 (A2780): 19 µM | GI50 (NCI-H460): 31 µM | GI50 (SW480): 24 µM

O=C1[C@@H]2[C@H](C(=O)N1CC1CO1)[C@@H]1CC[C@H]2O1 (stereo partly drawn)
inhibition at 100 µM (A-431): 40% | inhibition at 100 µM [1]: 20% | inhibition at 100 µM (HT-29): 25% | inhibition at 100 µM [2]: 25% | inhibition at 100 µM (MCF7): 10% | inhibition at 100 µM (DU-145): 22% | inhibition at 100 µM (A2780): 40% | inhibition at 100 µM (NCI-H460): 17% | inhibition at 100 µM (SW480): 30%

O=C1[C@@H]2[C@H](C(=O)N1N1CCOCC1)[C@@H]1CC[C@H]2O1
inhibition at 100 µM (A-431): 30% | inhibition at 100 µM [1]: 39% | inhibition at 100 µM (HT-29): 29% | inhibition at 100 µM [2]: 3% | inhibition at 100 µM (MCF7): 12% | inhibition at 100 µM (DU-145): 3% | inhibition at 100 µM (A2780): 7% | inhibition at 100 µM (NCI-H460): 18% | inhibition at 100 µM (SW480): 29%

CC(C)(CO)N1C(=O)[C@@H]2[C@H](C1=O)[C@@H]1CC[C@H]2O1
inhibition at 100 µM (A-431): < 10% | inhibition at 100 µM [1]: < 10% | inhibition at 100 µM (HT-29): < 10% | inhibition at 100 µM [2]: < 10% | inhibition at 100 µM (MCF7): < 10% | inhibition at 100 µM (DU-145): < 10% | inhibition at 100 µM (A2780): < 10% | inhibition at 100 µM (NCI-H460): < 10% | inhibition at 100 µM (SW480): < 10%

CCN1C(=O)[C@@H]2[C@H](C1=O)[C@@H]1CC[C@H]2O1
inhibition at 100 µM (A-431): < 10% | inhibition at 100 µM [1]: < 10% | inhibition at 100 µM (HT-29): < 10% | inhibition at 100 µM [2]: < 10% | inhibition at 100 µM (MCF7): < 10% | inhibition at 100 µM (DU-145): < 10% | inhibition at 100 µM (A2780): < 10% | inhibition at 100 µM (NCI-H460): < 10% | inhibition at 100 µM (SW480): < 10%

O=C1[C@@H]2[C@H](C(=O)N1c1ccc(O)cc1)[C@@H]1CC[C@H]2O1
inhibition at 100 µM (A-431): 27% | inhibition at 100 µM [1]: 14% | inhibition at 100 µM (HT-29): 47% | inhibition at 100 µM [2]: 44% | inhibition at 100 µM (MCF7): 22% | inhibition at 100 µM (DU-145): < 10% | inhibition at 100 µM (A2780): 15% | inhibition at 100 µM (NCI-H460): 12% | inhibition at 100 µM (SW480): 21%

O=C(O)CCCN1C(=O)[C@@H]2[C@H](C1=O)[C@@H]1CC[C@H]2O1
inhibition at 100 µM (A-431): < 10% | inhibition at 100 µM [1]: < 10% | inhibition at 100 µM (HT-29): < 10% | inhibition at 100 µM [2]: < 10% | inhibition at 100 µM (MCF7): < 10% | inhibition at 100 µM (DU-145): < 10% | inhibition at 100 µM (A2780): < 10% | inhibition at 100 µM (NCI-H460): < 10% | inhibition at 100 µM (SW480): < 10%

CCCCCCCCCCCCCCCCCCN1C(=O)[C@@H]2[C@H](C1=O)[C@@H]1CC[C@H]2O1
inhibition at 100 µM (A-431): < 10% | inhibition at 100 µM [1]: < 10% | inhibition at 100 µM (HT-29): < 10% | inhibition at 100 µM [2]: < 10% | inhibition at 100 µM (MCF7): < 10% | inhibition at 100 µM (DU-145): < 10% | inhibition at 100 µM (A2780): < 10% | inhibition at 100 µM (NCI-H460): < 10% | inhibition at 100 µM (SW480): < 10%

O=C(O)CCCCCN1C(=O)[C@@H]2[C@H](C1=O)[C@@H]1CC[C@H]2O1
inhibition at 100 µM (A-431): 11% | inhibition at 100 µM [1]: 22% | inhibition at 100 µM (HT-29): 14% | inhibition at 100 µM [2]: < 10% | inhibition at 100 µM (MCF7): 47% | inhibition at 100 µM (DU-145): 12% | inhibition at 100 µM (A2780): 52% | inhibition at 100 µM (NCI-H460): 12% | inhibition at 100 µM (SW480): 11%

O=C1[C@@H]2[C@H](C(=O)N1c1ccccc1)[C@@H]1CC[C@H]2O1
inhibition at 100 µM (A-431): 25% | inhibition at 100 µM [1]: 54% | inhibition at 100 µM (HT-29): 63% | inhibition at 100 µM [2]: 42% | inhibition at 100 µM (MCF7): > 100% | inhibition at 100 µM (DU-145): 24% | inhibition at 100 µM (A2780): 90% | inhibition at 100 µM (NCI-H460): 50% | inhibition at 100 µM (SW480): 78%
